Data: ChEMBL document CHEMBL1255401, “Penicillin sulfone inhibitors of class D beta-lactamases” (Antimicrob Agents Chemother, 2010)

Key:
Escherichia coli = test: Antibacterial activity against Escherichia coli DH10B harboring RGN238 plasmid containing Beta-lactamase OXA-1 at 4 ug/ml in presence of increasing concentrations of piperacillin by broth agar dilution assay; type: functional
How it was run: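 Lysogeny broth agar dilution MIC on E. coli DH10B carrying plasmid RGN238 with blaOXA-1. Piperacillin tested at increasing concentrations with the inhibitor held at a constant 4 μg/ml. Plates inoculated by Steers replicator with 10 μl of a diluted overnight culture containing 10^4 CFU.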

[1] = Inhibition of Beta-lactamase OXA-17 expressed in Escherichia coli BL21 (DE3) by nitrocefin hydrolysis assay
How it was run: (§1)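 Competition assay at room temperature in 50 mM sodium phosphate with 20 mM bicarbonate, run in triplicate. Enzyme at 11 nM, reporter substrate 50 μM nitrocefin, inhibitor at 4 μM to 9 mM depending on inhibitor and enzyme. Initial velocities taken immediately after mixing, 1/v plotted against [I] and fitted linearly. Ki obtained as y-intercept divided by slope.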

[2] = Inhibition of Beta-lactamase OXA-24/40 expressed in Escherichia coli BL21 (DE3) by nitrocefin hydrolysis assay; how it was run: as §1
[3] = Inhibition of Beta-lactamase OXA-14 expressed in Escherichia coli BL21 (DE3) by nitrocefin hydrolysis assay; how it was run: as §1
[4] = Inhibition of Beta-lactamase OXA-10 expressed in Escherichia coli BL21 (DE3) by nitrocefin hydrolysis assay; how it was run: as §1
[5] = Inhibition of Beta-lactamase OXA-1 expressed in Escherichia coli BL21 (DE3) by nitrocefin hydrolysis assay; how it was run: as §1
[6] = Activity of Beta-lactamase OXA-1 expressed in Escherichia coli BL21 (DE3)
How it was run: (§2)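 OXA-1 from E. coli BL21(DE3) with pET 12a(+) blaOXA-1, IPTG-induced (0.2 mM), released with lysozyme/EDTA, purified by preparative isoelectric focusing. Continuous spectrophotometric hydrolysis assays of oxacillin, ampicillin, nitrocefin and cephaloridine at room temperature in 50 mM sodium phosphate with 20 mM bicarbonate, run in triplicate. Initial rates versus substrate concentration fitted to give kcat, Km and kcat/Km.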

[7] = Ratio of Kcat to Km for Beta-lactamase OXA-1 expressed in Escherichia coli BL21 (DE3); how it was run: as §2

Structure (SMILES)	MIC (Escherichia coli) [µg/mL]	Ki [1] [µM]	Ki [2] [µM]	Ki [3] [µM]	Ki [4] [µM]	Ki [5] [µM]	Km [6] [µM]	kcat [6] [s⁻¹]	kcat/Km [7] [M⁻¹ s⁻¹]
C[C@]1(Cn2ccnn2)[C@H](C(=O)O)N2C(=O)C[C@H]2S1(=O)=O [TAZOBACTAM]	512	40	271	30	170	585			
O=C(Cc1cccs1)N[C@@H]1C(=O)N2C(C(=O)[O-])=C(C[n+]3ccccc3)CS[C@H]12							80	16	210000
O=C(Cc1cccs1)N[C@@H]1C(=O)N2C(C(=O)O)=C(/C=C/c3ccc([N+](=O)[O-])cc3[N+](=O)[O-])CS[C@H]12							9	94	1e+07
O=C(O)[C@H]1/C(=C/CO)O[C@@H]2CC(=O)N21 [CLAVULANIC ACID]		45	51	19	104	195			
CC(=O)OC[C@@]1(C)[C@H](C(=O)O)N2C(=O)/C(=C/c3ccccn3)[C@H]2S1(=O)=O		0.87	2.4	4	17	1.4			
Cc1onc(-c2ccccc2)c1C(=O)N[C@@H]1C(=O)N2[C@@H]1SC(C)(C)[C@@H]2C(=O)O							31	577	1.9e+07
CC1(C)S[C@@H]2[C@H](NC(=O)[C@H](N)c3ccccc3)C(=O)N2[C@H]1C(=O)O							64	357	6e+06
C[C@]1(COC(=O)Cc2ccc(O)c(O)c2)[C@H](C(=O)O)N2C(=O)/C(=C/c3ccccn3)[C@H]2S1(=O)=O	128	0.2	0.65	1.4	8	0.7			
